Compounds with a hit are over-represented: about 3.9% of the library has one in this group of screens.
APP 5'UTR act = activators of APP 5'UTR luciferase reporter, primary screen, SH-SY5Y cells; SH-SY5Y APP 5'UTR luciferase reporter, luminescence; zero percent = DMSO vehicle wells; AID 1276, 2008; 190,000 tested, 1% active; activation, % at 2 µM;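 active means activation above a set limit, based on mean plus 3 SD of controls, cut at about 140% in these data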
NF-kB neuron act = activators of NF-kB expression in neurons, primary screen, cell-based, HTS; human neuronal cells, NF-kB reporter expression; hits give high values; fold change at 12.5 µM; 190,000 tested, 1.6% active; in the data active means fold change above about 3.3
Pf gamet viab = late stage P. falciparum gametocyte viability inhibitors, primary screen, ATP luminescence, HTS | P. falciparum stage V gametocytes, 24 h | inhibition, % at 10.9 µM | 150,000 tested, 0.065% active | AID 743093, 2013;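 active means inhibition above the mean plus 3 SD of compounds within the control limits, set per campaign, cut at about 38% in these data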
STAT1 act = STAT1 signaling activators, primary screen, cell-based, HTS, luciferase reporter; NIH 3T3 STAT1-luciferase reporter, IFN-gamma, luminescence; 100% = IFN-gamma alone, no compound; activation (% of control), % at 5.5 µM; 200,000 tested, 2.6% active;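 active means activation above the screen-wide mean activation plus 3 SD, cut at about 130% in these data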
STAT3 act = IL-6 driven STAT3 reporter potentiators, primary screen, U3A cells, luciferase, luminescence, MLSCN library; IL-6 STAT3-luciferase reporter; 100% = signal with IL-6 EC80 alone; activation (% of control), % at 5.6 µM; AID 871, 2007; 190,000 tested, 0.91% active;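 active means activation above the screen-wide mean of compound activation plus 3 SD, cut at about 130% in these data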
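Material: STAT1-lacking human U3A cells, STAT3 luciferase reporter | Benchmarks: IL-6-only wells as 100% reference | Probe or stimulus: IL-6 (33 ng/mL) | Timing: Compound 1 h, then IL-6 6 h at 37 °C | Detection: Luminescence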
STAT1 blocker = STAT1 signaling inhibitors, primary screen, cell-based, HTS, luciferase reporter. NIH 3T3 STAT1-luciferase reporter, IFN-gamma, luminescence. inhibition, % at 5.5 µM. 200,000 tested, 0.35% active. AID 920, 2007;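 active means inhibition above a set limit, the mean inhibition across all tested compounds plus 3 SD, cut at about 34% in these data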
STAT1 act conf = STAT1 signaling activators, confirmation, cell-based, HTS, luciferase reporter. NIH 3T3 STAT1-luciferase reporter, IFN-gamma potentiation, luminescence; 100% = IFN-gamma EC80 alone, no compound. activation (% of control), % at 5.7 µM. shares compounds with STAT1 act. 1,200 tested, 97% active;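 active means activation above a set limit carried over from the earlier primary STAT1 screen, cut at about 140% in these data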
NFkB act STAT1ct = NF-kB reporter activators, TNF-alpha stimulated, counter-screen for STAT1 activator project, cell-based, HEK293T, luciferase luminescence; shares compounds with STAT1 act; 100% = TNF-alpha with vehicle only; activation (% of control), % at 5.7 µM; 1,200 tested, 43% active; AID 1306, 2008;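 active means activation above the mean of solvent-only control wells plus 3 SD, set per campaign, cut at about 130% in these data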;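 further: TNF-alpha given at a submaximal dose yielding about 80% of full reporter signal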
STAT3 act 2 = STAT3 reporter activation by STAT1 hits, confirmation, counter-screen for STAT1 activator project, U3A cells, luciferase, luminescence | shares compounds with STAT1 act | IL-6; cells lack STAT1; 100 = IL-6 alone, no compound effect | activation (% of control), % at 5.7 µM | 1,200 tested, 46% active;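 active means activation above the solvent-only control well mean plus 3 SD, set per plate batch, cut at about 110% in these data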;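 further: higher means more STAT3 reporter activation so hits are non-selective activators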
Numbers stand for hits.

CC(=O)Nc1ccc2c(CSc3nnc(N)s3)cc(=O)oc2c1 was read as Pf gamet viab inactive.
COc1nnc(-c2ccc(C)cc2)c2ccccc12 was read as Pf gamet viab inactive.
For CCn1nc(Cc2cccc3ccccc23)c(C#N)c1N the results were Pf gamet viab inactive.
Screening O=C(Nc1ccc(-c2nc3cccnc3s2)cc1)c1ccco1 returned APP 5'UTR act 216, NF-kB neuron act 3.9, STAT1 act 152, STAT3 act inactive, STAT1 blocker inactive, STAT1 act conf 227, NFkB act STAT1ct inactive and STAT3 act 2 inactive.
Screening CC(C)(C)OC(=O)C[C@@H]1C/C=C\C[C@H](CC(=O)N(CCO)Cc2ccccc2)C(=O)N[C@H](C(C)(C)C)COC1=O returned Pf gamet viab inactive.
For Cc1nc(N)sc1N=Nc1ccc(Br)cc1 the results were APP 5'UTR act inactive, NF-kB neuron act 7.18, Pf gamet viab inactive, STAT1 act 158.0, STAT3 act inactive, STAT1 blocker inactive, STAT1 act conf 213.7, NFkB act STAT1ct 161.9 and STAT3 act 2 123.1.
For CNC(=O)c1c(Br)cnn1-c1ccc(C)cc1 the results were APP 5'UTR act inactive, NF-kB neuron act inactive, Pf gamet viab inactive, STAT1 act 152, STAT3 act inactive, STAT1 blocker inactive, STAT1 act conf 180, NFkB act STAT1ct inactive and STAT3 act 2 116.
c1cc(-c2noc(-c3ccc4c(c3)OCO4)n2)ccn1 was read as APP 5'UTR act inactive, STAT1 act inactive, STAT3 act inactive and STAT1 blocker inactive.
Screening CC(=O)Nc1ccc(S(=O)(=O)N2CCN(c3nc4ccccc4n3CC(C)C)CC2)cc1 returned Pf gamet viab inactive.
Cc1ccc(C2=NN(S(C)(=O)=O)C(c3ccc4c(c3)OCO4)C2)cc1 (stereo not given) was read as APP 5'UTR act 139.4, NF-kB neuron act 10.4, Pf gamet viab inactive, STAT1 act 210.9, STAT3 act inactive, STAT1 blocker inactive, STAT1 act conf 256.5, NFkB act STAT1ct 141.3 and STAT3 act 2 140.0.
Screening Cc1ccc2nc(-c3ccc(NC(=S)NCCC(C)C)cc3)sc2c1 returned APP 5'UTR act inactive, STAT1 act inactive, STAT3 act inactive and STAT1 blocker inactive.
For O=c1cc(/C=C/c2ccccc2)oc2ccccc12 the results were APP 5'UTR act inactive, NF-kB neuron act 4.59, Pf gamet viab inactive, STAT1 act 156.1, STAT3 act inactive, STAT1 blocker inactive, STAT1 act conf 191.7, NFkB act STAT1ct 135.7 and STAT3 act 2 123.9.
CCC(C)(C)NC(=S)Nc1ccc(-c2nc3ccc(C)cc3s2)cc1 was read as APP 5'UTR act 173, NF-kB neuron act inactive, Pf gamet viab inactive, STAT1 act 177, STAT3 act inactive, STAT1 blocker inactive, STAT1 act conf 200, NFkB act STAT1ct inactive and STAT3 act 2 inactive.
Screening Cc1ccc(NC(=O)C23CCC(C)(C(=O)[C@H]2Br)C3(C)C)cc1 (stereo not given in full) returned Pf gamet viab inactive.
O=C(/C(Cl)=C/Nc1ccc(Br)cn1)C(F)(F)F was read as APP 5'UTR act inactive, NF-kB neuron act inactive, Pf gamet viab inactive, STAT1 act inactive, STAT3 act inactive and STAT1 blocker inactive.
For Cc1ccc2nc(-c3ccc(NC(=O)COC(=O)c4ccc([N+](=O)[O-])o4)cc3)sc2c1 the results were APP 5'UTR act inactive, NF-kB neuron act 6, Pf gamet viab inactive, STAT1 act 155, STAT3 act inactive, STAT1 blocker inactive, STAT1 act conf 170, NFkB act STAT1ct inactive and STAT3 act 2 inactive.
Screening CCCC(=O)OCC(=O)Nc1ccc(N=Nc2ccccc2)cc1 returned APP 5'UTR act inactive, NF-kB neuron act 4.7, Pf gamet viab inactive, STAT1 act 155, STAT3 act inactive, STAT1 blocker inactive, STAT1 act conf 189, NFkB act STAT1ct 137 and STAT3 act 2 117.
For CC(/C=N/NC(=O)c1sc(N)nc1C)=C\c1ccccc1 the results were APP 5'UTR act inactive, NF-kB neuron act inactive, Pf gamet viab inactive, STAT1 act 153, STAT3 act inactive, STAT1 blocker inactive, STAT1 act conf 146, NFkB act STAT1ct inactive and STAT3 act 2 inactive.
C/C(=N\NC(N)=O)C1CC(Cc2ccccc2)C(=O)O1 (stereo not given) was read as Pf gamet viab inactive.
`Cc1cc(NCCN2CCOCC2)n2ncc(-c3ccccc3)c2n1` gave APP 5'UTR act inactive, NF-kB neuron act inactive, Pf gamet viab inactive, STAT1 act 165.2, STAT3 act inactive, STAT1 blocker inactive, STAT1 act conf 219.1, NFkB act STAT1ct 145.8 and STAT3 act 2 151.7.
O=C(NCCc1ccccn1)C(F)(F)C(F)(F)C(F)(F)C(F)(F)C(F)(F)C(F)F was read as APP 5'UTR act inactive, NF-kB neuron act inactive, Pf gamet viab inactive, STAT1 act inactive, STAT3 act inactive and STAT1 blocker inactive.
Screening COc1ccc(CN2CCN(S(=O)(=O)c3ccc(C)cc3)CC2)cc1OC returned Pf gamet viab inactive.
For Cc1cc(C(=O)CN2C(=O)NC(CC(C)C)C2=O)c(C)n1-c1ccccc1F (stereo not given) the results were APP 5'UTR act inactive, NF-kB neuron act inactive, STAT1 act 152.8, STAT3 act inactive, STAT1 blocker inactive, STAT1 act conf 183.2, NFkB act STAT1ct 135.0 and STAT3 act 2 130.8.

Screens (PubChem)
